Test: Toxicity liver stage against HepG2, at 10uM
Assay type: cell-based
Set-up: test concentration 10 uM, cell line HepG2-A16-CD81EGFP
Conditions: human, HepG2-A16-CD81EGFP cells; read-out: INHIBITION
Outline: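 Uninfected HepG2-A16-CD81EGFP cells, 3 × 10^3 per well, 1536-well, plated on prespotted compound at 10 μM final, parasite-free screening media added to match infected plates; puromycin 10 μM positive, DMSO 0.5% negative; run in parallel with 48 h PbLuc assay at 37 °C, 5% CO2; viability by CellTiter-Glo luminescence, normalized to controls.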

| SMILES | cytotoxicity at 10 µM |
| --- | --- |
| F[C@@H]1CN(CC2CC2)C[C@@H]1OCc1nc2ccccc2[nH]1 | -1.34% |
| CCc1nnc(NC(=O)c2c3c(nn2C2CCS(=O)(=O)C2)CCC3)s1 (stereo unspecified) | -4.28% |
| O=C(COc1ccccc1F)NCC(O)(c1ccccc1)C1CC1 (stereo unspecified) | -3.68% |
| CC(=O)N1CCC2(CCN(CC(C)C)C2)C1 (stereo unspecified) | 5.41% |
| CC(=O)N1[C@H](Cn2cncn2)C[C@@H]2CN(C(=O)c3ccoc3)CC[C@@H]21 | -3.42% |
| COCC(=O)N1CC[C@@H]2O[C@@H](COCC3CCOCC3)CC[C@@H]21 | 0.718% |
| Cn1cc(-c2ncnc3c2CCN(C(=O)c2cnccn2)CC3)cn1 | 6.93% |
| CC(C)Nc1ncnc2c1CCN(Cc1ccoc1)CC2 | 5.65% |
| COc1cc(N2CC[C@@H]3O[C@H](C(=O)NCC4CC4)C[C@@H]32)ncn1 | 10.7% |
| CCCS(=O)(=O)N1CCC2(CC(C(=O)NCc3cccnc3)=NO2)C1 (stereo unspecified) | -4.51% |
| COCC(=O)N1CCC2(CC(C(=O)NCc3cccnc3)=NO2)C1 (stereo unspecified) | -1.34% |
| Fc1cccc(N2CCOC3(CCCN(c4nncs4)C3)C2)c1 (stereo unspecified) | 4% |
| CCN(CC)C(=O)Cn1c(-c2ccc(Cl)cc2)nc(C)c(CCO)c1=O | 2.62% |
| O=c1ccc(-c2ccccc2F)nn1CN1CCCCCC1 | 5.76% |
| CCOc1ccc(-n2ccc3nc(N4CCCC4)ncc3c2=O)cc1 | -1.19% |
| COc1ccc(-c2n[nH]cc2C2SCC(=O)Nc3[nH]ncc32)cc1 (stereo unspecified) | -1.33% |
| O=C1NC2(CCN(C(=O)Cc3ccsc3)CC2)CC1c1ccncc1 (stereo unspecified) | 5.06% |
| O=C(NCc1cccs1)c1[nH]nc2c1CS(=O)(=O)CC2 | 1.41% |
| Cc1cccc(C(=O)N2CCCC(Cc3cncc4ccccc34)C2)n1 (stereo unspecified) | -19% |
| O=C(CCC1CCCO1)N1CCc2nc(-c3cnccn3)nc(O)c2C1 (stereo unspecified) | -20.3% |
| N#CCCCS(=O)(=O)NC(=O)c1cccc(Cl)c1F | -2.8% |
| Cc1ccc(C2CCCCCN2C(=O)Nc2cn[nH]c2)o1 (stereo unspecified) | 5.16% |
| Cc1c(C(=O)NCC(F)(F)F)nnn1-c1ccccc1Cl | 2.37% |

| SMILES | cytotoxicity at 10 µM |
| --- | --- |
| CCOc1ccc(NC(=O)c2ccc(C#N)cc2C)cc1CO | -4.12% |
| CC(C)c1ccc(OCCC(=O)NCCC(=O)N(C)C)cc1 | -4.37% |
| CNS(=O)(=O)CC1CCCN1c1ccc(Cl)cn1 (stereo unspecified) | 7.6% |
| Cc1c(NC(=O)N(C)CCO)cccc1OC1CCCC1 | -0.172% |
| CC(C)C1CCCN1C(=O)Nc1ccc(=O)n(C)c1 (stereo unspecified) | 0.581% |
| CC(=O)N1CCN(C(=O)c2sccc2Br)CC1 | 6.83% |
| CNS(=O)(=O)c1ccccc1N1CCN(C(C)C(N)=O)CC1 (stereo unspecified) | 4.87% |
| O=C1CCC(=O)N1Cc1ccc(C(=O)N2CCCC2c2cccs2)cc1 (stereo unspecified) | 2.8% |
| O=C(NCC(F)(F)F)c1nnn(-c2ccccc2)c1C(F)(F)F | 4.39% |
| Cn1ncc(C(=O)OCC2CC(=O)N(c3ccccc3)C2)c1C(F)F (stereo unspecified) | 1.93% |
| Cc1cc(CN(C)C(=O)NCc2ccccn2)no1 | 1.62% |
| COC(=O)C1CN(CC(=O)Nc2ccccc2Cl)c2ccccc21 (stereo unspecified) | 14.3% |
| COCCn1ccc(NC(=O)Nc2ccccc2)n1 | -0.0425% |
| Cn1cnc(-c2ccc(F)cc2)c1NC(=O)CCNC(=O)C(C)(C)C | 3.84% |
| COCc1csc(NC(=O)NCc2ncccc2C)n1 | -2.6% |
| O[C@@H]1CCN(c2ccc3c(Cl)ccnc3c2F)C1 | 2.12% |
| O=C(NCCc1cccs1)N1CCC[C@H]1CO | 10.3% |
| CC(C)NS(=O)(=O)c1ccccc1CNCc1cccc(O)c1 | -7.19% |
| CCC(c1ccccc1)N1CCN(C(=O)c2cc(C(N)=O)c[nH]2)CC1 (stereo unspecified) | 2.96% |
| CSc1ccc(CNc2ccccc2CN2CCC(O)CC2)cc1 | -4.75% |
| CCOc1cc(C(=O)N(C)C)ccc1NC(=O)c1ccsc1 | -0.587% |
| CC(C)n1cc2cc(NC(=O)CCS(C)(=O)=O)ccc2n1 | -141% |
| Cc1cc(N(Cc2ccon2)S(C)(=O)=O)ccc1Br | 4.51% |

| SMILES | cytotoxicity at 10 µM |
| --- | --- |
| CCCc1cc(NC(=O)c2cc(N3CCNC3=O)c(F)cc2F)n[nH]1 | 12.3% |
| CC(C)Cn1cc(NC(=O)N2CCOC(c3ccccc3)C2)cn1 (stereo unspecified) | 7.59% |
| Cc1csc(N2CCCN(C(=O)CCN3CCCC3=O)CC2)n1 | 24.3% |
| Cc1cc(C(=O)NCCN2CCCCC2)nn1C(C)(C)C | -3% |
| N#Cc1ccc(F)cc1Cn1cnc(C2CCC2)cc1=O | 15.4% |
| Cc1noc(COCC(=O)Nc2cc(C)c(Br)cn2)n1 | 5.5% |
| CN(Cc1ccccn1)C(=O)CC1CCOc2ccccc21 (stereo unspecified) | 11.6% |
| CCNC(=O)NC(=O)CNc1cccc(C(=O)c2ccccc2)c1 | 3.18% |
| Cc1cn(CC(=O)NC2CCN(C(=O)C3CC3)CC2)c2ccccc12 | -3.57% |
| CC(C)Oc1cccc(-c2nc3c([nH]2)CCCNC3=O)c1 | 27.3% |
| CCNc1ncc(C(=O)N2CCOC(CCCC(C)C)C2)cn1 (stereo unspecified) | 10.3% |
| CN(Cc1cnccn1)C(=O)[C@@]12CNC[C@@H]1CN(Cc1ccccc1)C2 | -2.59% |
| CS(=O)(=O)N1CCc2[nH]cnc2C12CCN(C1CCOCC1)CC2 | -4.52% |
| CCOC(=O)CC1CCCCN1C(=O)c1cccc2ccnn12 (stereo unspecified) | -105% |
| COc1cccc(CN2CCN(c3noc(C(C)C)n3)CC2)c1F | 2.97% |
| CCN1CC(C(=O)N2CCN(c3cnn(C)c(=O)c3)CC2)CCC1=O (stereo unspecified) | 0.508% |
| Cc1[nH]c2c(F)cccc2c1CC(=O)NCCCNc1cccnc1 | 1.56% |
| CCC(CC)n1nc(C)cc1NC(=O)CC1CCOCC1 | -2.17% |
| CO[C@H]1CN(C(=O)c2ccc(-c3ccccc3)[nH]2)CC[C@H]1N | 3.64% |
| O=C1CCC2(CCCN(c3ncnc4[nH]cnc34)C2)CN1CCCO (stereo unspecified) | -2.09% |
| COCC(=O)N1C[C@@H](CN2CCCN(C)CC2)[C@@H](CO)C1 | -3.85% |
| CCN1CCC(CNC(=O)C(c2ccccc2F)N(C)C)(N(C)C)CC1 (stereo unspecified) | -1.7% |
| COc1cc(N(C)CCC(O)c2ccccc2)ncn1 (stereo unspecified) | -139% |

| SMILES | cytotoxicity at 10 µM |
| --- | --- |
| COCC(=O)N1C[C@H]2CNC[C@@]2(C(=O)NCc2snnc2C)C1 | 8.27% |
| Cc1nccn1Cc1nnc(C2CCN(c3ccncc3F)CC2)n1C | -9.36% |
| CCn1c(C)nnc1SCCNc1nc(C)ncc1S(C)(=O)=O | -4.19% |
| CS(=O)(=O)NCCC(=O)N1CCC(Cc2ccc(CO)cc2)C1 (stereo unspecified) | -5.77% |
| O=C1N(CC2CCC2)CCCC12CCN(S(=O)(=O)c1cccnc1)C2 (stereo unspecified) | 9.94% |
| O=C(CN1CCCC1c1nc(-c2ccccc2)no1)N1CCOCC1 (stereo unspecified) | 4.17% |
| Cc1cc(C(=O)N2CCC(CCC(=O)NCCN(C)C)CC2)ccc1O | 5.38% |
| CCn1nc(C)c(NC(=O)CN(C)C(C)c2ccon2)c1C (stereo unspecified) | -147% |
| OC1(c2cn(C3CCN(C4CCSC4)CC3)nn2)CCCC1 (stereo unspecified) | 2.13% |
| CCCn1cnnc1CNC1CSCCSC1 | -7.31% |
| COc1c(C)cnc(CN2CCC(N(C)S(C)(=O)=O)CC2)c1C | 0.141% |
| Cc1nnc(NC(=O)NC(C)Cn2cccn2)s1 (stereo unspecified) | 6.62% |
| CCN1CC(C(=O)NCCOc2ccc3c(c2)OCO3)CC1=O (stereo unspecified) | -2.34% |
| Cc1cc(NC(=O)CN2CCCC(Cn3nc(C)nc3C)C2)n(C)n1 (stereo unspecified) | -9.54% |
| c1ncc2c(n1)CN(Cc1nc(-c3ccoc3)no1)CC2 | -10.2% |
| CC(Cn1ccnc1)NC(=O)Cc1ccc2c(c1)OCCO2 (stereo unspecified) | -7.2% |
| Cc1ncc2c(n1)CN(CCCc1ccccc1)CC2 | -34.7% |
| CCOc1cccc(C(C)NCc2c(C)nn(C)c2N(C)C)c1 (stereo unspecified) | 5.22% |
| Cn1ccc(CN2CCC(CC(=O)N3CCCC3)CC2)cc1=O | -12.6% |
| CC(CNC(=O)Nc1cn[nH]c1)N1CCCC1 (stereo unspecified) | -7.32% |
| Cc1ccsc1C(=O)N1CCCN(Cc2cscn2)CC1 | -12.4% |
| CCn1ncc2c1CCCC2NCc1ccc(C)s1 (stereo unspecified) | -6.73% |
| Cc1nc(CN2CCCN(CC(=O)Nc3ccncc3)CC2)no1 | -7.03% |

| SMILES | cytotoxicity at 10 µM |
| --- | --- |
| CC(C)Cc1noc(CN2CCN(c3nccs3)CC2)n1 | 0.607% |
| Cc1cccc(-c2noc(CN3CCCC3Cn3cccn3)n2)c1 (stereo unspecified) | 1.68% |
| CC(=O)N1CCC2(CC1)CN(C)CC[C@H]2C(F)(F)F | -153% |
| COCC1CC2(CCN(Cc3ccc(C)o3)CC2)CN1C(C)C (stereo unspecified) | -2.42% |
| Cn1cnc(S(=O)(=O)N2CCN(CC3CC3)c3ncccc3C2)c1 | -160% |
| Cc1nc(CN2CCC3(CCN(Cc4cnn(C)c4)CC3)C2=O)cs1 | 2.34% |
| CNC(=O)c1cc2c(nc1N(C)C)CCN(S(=O)(=O)CC(C)C)CC2 | -3.85% |
| c1cncc(OC[C@]23COC[C@H]2CN(Cc2cccs2)C3)c1 | -13% |
| O=C(NCC1CC1)[C@@H]1CCO[C@@H]2CCN(Cc3ccco3)C[C@H]21 | -4.93% |
| COCCCNC(=O)c1cc(-c2cnc(N(C)C)nc2)cn1CC1CC1 | 2.28% |
| O=C(C1CCOC1)N1C[C@H]2CN(Cc3ccncc3)C(=O)[C@H]2C1 (stereo partly specified) | -105% |
| Cc1cccc(CN2CCCn3c(nnc3Cn3cccn3)C2)n1 | -0.124% |
| CC(C)C(=O)N1CC[C@H]2N(C)CC[C@@]2(C(=O)Nc2cccnc2)CC1 | -121% |
| CN(C)C(=O)[C@@H]1CC[C@@H]2[C@@H](CCN2Cc2nccs2)O1 | 1.97% |
| Cc1ccc2c(c1)C1(CCNCC1)CC2NC(C)C (stereo unspecified) | -9.73% |
| CCN1CCOCC12CCN(C(=O)C1CCC1)CC2 | -1.39% |
| O=C(c1c[nH]c(=O)c(Cl)c1)N1C[C@H]2CC[C@@H](C1)N(CC1CCC1)C2 | -153% |
| CCNc1c(NC(=O)C2CC2)c(=O)oc2ccccc12 | -5.99% |
| CCn1cc2[nH]c(OC)c(CNC(=O)C3CCS(=O)(=O)CC3)cc-2c1=O | 4.93% |
